{"source": "paper PMC10843616", "about": "(European journal of medicinal chemistry, 2023)", "key": {"[1]": {"test": "Human liver microsome stability", "assay_type": "in vitro ADME", "conditions": "liver microsomes"}, "[2]": {"system": "bloodstream forms of T. brucei brucei (strain 427)", "test": "T. b. brucei growth inhibition, Alamar blue assay", "assay_type": "cell-based, Trypanosoma brucei brucei", "conditions": "Hep G2 CC50 / T.b.b EC50"}, "[3]": {"system": "Bloodstream forms of T. b. gambiense (130R)", "test": "T. b. gambiense growth inhibition, resazurin assay", "assay_type": "cell-based, Trypanosoma brucei gambiense", "conditions": "for SI (CC50/EC50), T.b.g: Hep G2 CC50 / T.b.g EC50"}, "[4]": {"system": "Bloodstream forms of T. b. rhodesiense (STIB 900)", "test": "T. b. rhodesiense growth inhibition, resazurin assay", "assay_type": "cell-based, Trypanosoma brucei rhodesiense", "conditions": "for SI (CC50/EC50), T.b.r: Hep G2 CC50 / T.b.r EC50"}, "[5]": {"system": "T. b. brucei AnTat1.1 trypomastigotes expressing Renilla luciferase", "test": "T. b. brucei acute infection mouse efficacy", "assay_type": "in vivo, BALB/c mice", "conditions": "5 consecutive days; for parasite growth in vivo, intraperitoneal: 100 mpk IP; for parasite growth in vivo, oral: 100 mpk oral gavage"}, "[6]": {"system": "T. b. rhodesiense STIB 900-luc", "test": "T. b. rhodesiense acute infection mouse efficacy", "assay_type": "in vivo, NMRI mice", "conditions": "four days; for animals surviving to 60 days with no detectable parasitemia: oral", "in_short": "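Female NMRI mice, five per group, were inoculated i.p. with 1 x 10^4 bloodstream-form STIB 900-luc. Oral gavage started day 3 post-infection for four consecutive days, in PBS with 0.5% hydroxyl-methylcellulose and 0.5% Tween 80. Three mice were infected-untreated controls. Parasitemia was tracked by whole-animal bioluminescence imaging after D-luciferin: twice weekly for two weeks after treatment, then weekly to day 60. Cure meant a day-60 signal not above background.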"}, "[7]": {"test": "Single-dose pharmacokinetics in mice", "assay_type": "in vivo, mice (C57BL/6", "conditions": "male, C57BL/6, mouse, plasma, oral, 5 mg/kg"}, "[8]": {"molecular_target": "tCatL (trypanosomal cathepsin-L) (Trypanosoma brucei rhodesiense, UniProt Q95PM0)", "test": "tCatL inhibition assay", "assay_type": "biochemical", "conditions": "at 10 μM after 1 hour", "in_short": "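Recombinant tCatL was expressed in Pichia pastoris and purified. Inhibition was run by a previously published protocol, with E-64 as the positive control.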"}, "T. b. rhodesiense": {"system": "T. b. rhodesiense", "conditions": "100 mpk once a day; ref as previously reported; cited from earlier work"}, "[9]": {"conditions": "25 mpk; ref as previously reported; cited from earlier work"}}, "note": "Where two headings read alike, the source gives them in different places."}
{"smiles": "O=C(N[C@H](/C=C/S(=O)(=O)c1ccccc1)CCc1ccccc1)c1ccc([N+](=O)[O-])o1", "note": "[Compound 1]", "values": [{"measurement": "half-life", "setting": "[1]", "result": 10.8, "unit": "min"}]}
{"smiles": "O=C(N[C@H](/C=C/S(=O)(=O)c1ccccc1)CCc1ccccc1)c1cc(Cl)c([N+](=O)[O-])[nH]1", "note": "[Compound 3, (S,E)-4-chloro-5-nitro-N-[5-phenyl-1-(phenylsulfonyl)pent-1-en-3-yl]-1H-pyrrole-2-carboxamide]", "values": [{"measurement": "SI (CC50/EC50), T.b.b", "setting": "[2]", "result": ">5.13"}]}
{"smiles": "O=C(NC/C=C/S(=O)(=O)c1ccccc1)c1ccc([N+](=O)[O-])s1", "note": "[Compound 4, (E)-5-nitro-N-[3-(phenylsulfonyl)allyl]thiophene-2-carboxamide]", "values": [{"measurement": "SI (CC50/EC50), T.b.g", "setting": "[3]", "result": 63.81}, {"measurement": "SI (CC50/EC50), T.b.b", "setting": "[2]", "result": 3.21}, {"measurement": "SI (CC50/EC50), T.b.r", "setting": "[4]", "result": 33.47}]}
{"smiles": "O=C(NC/C=C/S(=O)(=O)c1ccccc1)c1ccco1", "note": "[Compound 6, (E)-N-[3-(phenylsulfonyl)allyl]furan-2-carboxamide]", "values": [{"measurement": "SI (CC50/EC50), T.b.b", "setting": "[2]", "result": 34.02}]}
{"smiles": "CS(=O)(=O)/C=C/CNC(=O)c1ccc([N+](=O)[O-])o1", "note": "[Compound 7, (E)-N-[3-(methylsulfonyl)allyl]-5-nitrofuran-2-carboxamide]", "values": [{"measurement": "parasite growth in vivo, intraperitoneal", "setting": "[5]", "result": "ineffective"}, {"measurement": "parasite growth in vivo, oral", "setting": "[5]", "result": "reduced parasitemia"}]}
{"smiles": "CNC(=O)/C=C/CNC(=O)c1ccc([N+](=O)[O-])s1", "note": "[Compound 10, (E)-N-[4-(methylamino)-4-oxobut-2-en-1-yl]-5-nitrothiophene-2-carboxamide]", "values": [{"measurement": "parasite growth in vivo, intraperitoneal", "setting": "[5]", "result": "suppressed parasite growth"}, {"measurement": "parasite growth in vivo, oral", "setting": "[5]", "result": "suppressed parasite growth"}, {"measurement": "SI (CC50/EC50), T.b.g", "setting": "[3]", "result": "> 576.92"}, {"measurement": "SI (CC50/EC50), T.b.b", "setting": "[2]", "result": "> 138.88"}, {"measurement": "animals surviving to 60 days", "setting": "[6]; 100 mpk b.i.d, orally", "result": "3 out of 5"}, {"measurement": "animals surviving to 60 days with no detectable parasitemia", "setting": "[6]; 200 mpk once daily", "result": "4 out of 5"}, {"measurement": "animals surviving to 60 days with no detectable parasitemia", "setting": "[6]; 200 mpk twice daily", "result": "4 out of 5"}, {"measurement": "SI (CC50/EC50), T.b.r", "setting": "[4]", "result": "> 535.71"}, {"measurement": "EC90", "setting": "[4]; Trypanosoma brucei, RHODESIENSE|STIB900, read-out: EC90 for T. b. rhodesiense", "result": 210, "unit": "nM"}, {"measurement": "concentration at 2 h", "setting": "[7]", "result": 720, "unit": "nM"}]}
{"smiles": "CNC(=O)/C=C/CNC(=O)c1ccc([N+](=O)[O-])o1", "note": "[Compound 11, (E)-N-[4-(methylamino)-4-oxobut-2-en-1-yl]-5-nitrofuran-2-carboxamide]", "values": [{"measurement": "SI (CC50/EC50), T.b.g", "setting": "[3]", "result": "> 159.57"}, {"measurement": "SI (CC50/EC50), T.b.b", "setting": "[2]", "result": "> 44.38"}, {"measurement": "SI (CC50/EC50), T.b.r", "setting": "[4]", "result": "> 340.91"}]}
{"smiles": "CS(=O)(=O)CCCNC(=O)c1cccs1", "note": "[Compound 16, N-[3-(methylsulfonyl)propyl]thiophene-2-carboxamide]", "values": [{"measurement": "Percentage inhibition of tCatL", "setting": "[8]", "result": "inactive"}]}
{"smiles": "CNC(=O)CCCNC(=O)c1ccc([N+](=O)[O-])s1", "note": "[Compound 17, N-[4-(methylamino)-4-oxobutyl]-5-nitrothiophene-2-carboxamide]", "values": [{"measurement": "Percentage inhibition of tCatL", "setting": "[8]", "result": "inactive"}]}
{"smiles": "CNC(=O)CCCNC(=O)c1cccs1", "note": "[Compound 18, N-[4-(methylamino)-4-oxobutyl]thiophene-2-carboxamide]", "values": [{"measurement": "Percentage inhibition of tCatL", "setting": "[8]", "result": "inactive"}]}
{"smiles": "CC(C)C[C@H](NC(=O)[C@H]1O[C@@H]1C(=O)O)C(=O)NCCCCN=C(N)N", "note": "[Compound E64, E-64, reference compound]", "values": [{"measurement": "Percentage inhibition of tCatL", "setting": "[8]", "result": 100, "unit": "%"}]}
{"smiles": "Nc1nc(N)nc(Nc2ccc([As]3SCC(CO)S3)cc2)n1", "note": "(stereo not shown) [Melarsoprol, reference compound]", "values": [{"measurement": "EC50", "setting": "[3]; Trypanosoma brucei, GAMBIENSE, 68 h, read-out: T.b.g EC50, 130R, 68 h incubation", "result": "7 ± 3", "unit": "nM"}]}
{"smiles": "CSc1ccc(OCc2ncc([N+](=O)[O-])n2C)cc1", "note": "[fexinidazole]", "values": [{"measurement": "infected mice treated (cured)", "setting": "T. b. rhodesiense", "result": "4 out of 4"}, {"measurement": "half-life", "setting": "[9]", "result": 48, "unit": "min"}]}
